Compound activity from PubChem BioAssay.
S1P1 ag-PAM: activates or potentiates agonism at human S1P1 receptor | P21453 | S1P1 CRE-bla cells, forskolin, beta-lactamase FRET, potentiator mode; S1P1 agonist co-added at EC20, 2 nM; 100% = saturating reference agonist, 0% = basal | activation, % at 9.5 µM | 0.57% of 56,000 active | AID 449;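 active = activation above a cutoff set at the mean activation of all tested compounds plus 3 SD, cut at about 54% in these data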;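 also: forskolin at 4 µM as EC80 and the EC20 agonist is SEW2871; 100% = SEW2871 at its EC100 plus forskolin at EC80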
M1 antag: M1 muscarinic receptor (rat) antagonism. CHO-M1 cells, Fluo-4 calcium, ACh EC80 antagonist mode; stronger effect = lower value. B-score at 10 µM. 3.4% of 64,000 active. AID 628;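 active = calcium fluorescence response, raw or row-and-column corrected B-score, differing from the plate sample mean either way at a set confidence level, mostly lower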
Jurkat tox 60K: reduces viability or proliferation of Jurkat cells; Jurkat E6.1 viability, ATP luminescence, 48 h; inhibition, % at 4 µM; 1.2% of 56,000 active;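 active = inhibition above the mean inhibition of all tested compounds plus 3 SD, cut at about 28% in these data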
S1P3 ag: S1P3 (human) receptor agonism; Q99500; AID 373; activation, % at 4.5 µM; S1P3 NFAT-BLA reporter cells, FRET ratio; relative to 1 µM S1P, basal subtracted; 0.1% of 60,000 active;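 active = activation above the screen-wide mean plus 3 SD, cut at about 4.5% in these data, passing the limit was not always enough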
Target sequence (Q99500 whole entry, looked up): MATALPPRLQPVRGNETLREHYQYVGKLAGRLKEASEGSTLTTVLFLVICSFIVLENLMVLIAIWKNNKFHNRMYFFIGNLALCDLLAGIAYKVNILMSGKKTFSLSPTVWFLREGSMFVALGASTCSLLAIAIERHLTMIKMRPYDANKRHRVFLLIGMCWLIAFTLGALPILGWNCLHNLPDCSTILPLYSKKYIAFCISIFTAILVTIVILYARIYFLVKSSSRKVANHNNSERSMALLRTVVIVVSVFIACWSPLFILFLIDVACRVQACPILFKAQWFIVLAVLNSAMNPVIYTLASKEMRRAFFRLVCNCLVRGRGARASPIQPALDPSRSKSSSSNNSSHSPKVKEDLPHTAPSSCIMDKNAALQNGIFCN
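Measure – % activation relative to 1 µM S1P (100%), per plate · System – stable CHO line with human S1P3, Gα16, NFAT-BLA reporter · Timing – cells plated overnight, compound 4 h 37 °C, substrate 2 h RT · Technique – fluorescent BLA substrate, ex 405 nm, em 460/535 nm ratio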
M1 ag: M1 muscarinic receptor agonism | 3% of 64,000 active | B-score at 10 µM | CHO-M1 cells, Fluo-4 calcium fluorescence, agonist mode; stronger effect = higher value;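 active = fluorescence rise, raw or as B-score row- and column-corrected plate score, outside the 99.7% band of its plate's samples, either direction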
JNK3 inh: blocks human JNK3 kinase activity; P53779; purified JNK3 kinase activity, HTS; inhibition, % at 8 µM; 0.61% of 60,000 active; in the data active = inhibition above about 17%;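 also: 0% = DMSO and 100% = reference inhibitor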
M1 agonist conf: rat M1 muscarinic agonism, confirmation; 19% of 1,700 active; shares compounds with M1 ag; AID 1488; CHO-M1 cells, Fluo-4 calcium fluorescence, agonist mode; actives lie on both sides; fluorescence change (max-min) at 10 µM;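 active = fluorescence change differs from the solvent-only DMSO control mean at a set confidence level in both duplicate runs; inconclusive = differs from solvent-only control mean in just one of two runs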;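 also: an EC20 dose of acetylcholine follows compound addition during the same imaging run; raw fluorescence intensity difference in instrument units with no normalization to controls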
M4 agonist ctr: activates rat M4 receptor in counter-screen for M1 agonists; shares compounds with M1 ag; CHO M4/Gqi5 cells, Fluo-4 calcium fluorescence, agonist mode; actives lie on both sides; fluorescence change (max-min) at 10 µM; 9% of 1,700 active; AID 1741;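 active = fluorescence change differing from the plate's solvent-only control wells at 99.7% confidence in both duplicates, whether higher or lower; inconclusive = differs from solvent controls in only one of two duplicates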
* hit, by the source's call; ? = inconclusive; nt = no result given. Only some compounds are listed: those with a hit (about 7.4% of all), similar ones and a draw of the others.

SMILES | S1P1 ag-PAM | M1 antag | Jurkat tox 60K | S1P3 ag | M1 ag | JNK3 inh | M1 agonist conf | M4 agonist ctr
Cc1onc(-c2ccccc2Cl)c1C(=O)Nc1cccc(-c2nc3ncccn3c2C)c1 | nt | -2.3* | nt | nt | 3.3* | nt | ? | -61
COc1cc(/C=C(/C#N)c2ccc(F)cc2)ccc1OCc1ccc(C(=O)O)o1 | -8 | 0.021 | -1 | -1 | 0.5 | 3 | nt | nt
C=CCn1c(=O)/c(=C/c2ccc(O)cc2)s/c1=C(/C#N)c1nnc2n1CCCCC2 | -10 | -0.69 | -2 | 1 | 43* | -3 | 90* | ?
CCOc1ccc2nc(N3CCCC(C(=O)NCCCN4CCOCC4)C3)sc2c1 (stereo not drawn) | -4 | 1 | -2 | 0 | 2.1* | -4 | 6.7 | -38
O=C1Nc2ccccc2OC1CC(=O)N1CCN(c2cccc(C(F)(F)F)c2)CC1 (stereo not drawn) | 15 | -0.81 | -2 | 0 | 0.61 | 5 | nt | nt
O=S(=O)(Nc1ccc2nc(-c3ccc(Br)o3)[nH]c2c1)c1ccccc1 | 1 | 0.77 | 1 | -1 | 0.59 | -8 | nt | nt
COc1ccc(NC(=O)c2cnc3sccn3c2=O)cc1OC | 0 | -1.3 | 4 | 0 | 0.23 | -9 | nt | nt
Cn1c(=O)c(NCCO)c2c3c(cccc31)C(=O)c1ccccc1-2 | nt | -13* | nt | nt | 388* | nt | 3131* | 2588*
CCOC(=O)C1CCCN(C(=O)Cn2sc3nc(C)cc(C)c3c2=O)C1 (stereo not drawn) | -21 | 0.71 | 2 | 0 | 5.9* | 4 | 25 | -35
CCOC(=O)c1c(C)c(C(=O)Nc2ccccc2)c(C)n1CC | 1 | 0.013 | 0 | -1 | 0.51 | -2 | nt | nt
O=C(OCCNC(=O)c1ccc2ccccc2n1)c1cccnc1 | nt | 0.1 | nt | nt | 3.2* | nt | ? | -48
Oc1c(C(c2cccc(F)c2)N2CCN(Cc3ccccc3)CC2)sc2ncnn12 (stereo not drawn) | 7 | 0.043 | -6 | -1 | -1.7 | 6 | nt | nt
CCN(CC)c1ccc2cc(C(=O)Nc3ccccn3)c(=O)oc2c1 | -1 | -4.6* | nt | -1 | 353* | -15 | 964* | 1294*
COc1ccccc1CN(Cc1ccco1)S(=O)(=O)c1ccc(-n2cnnn2)c(OC)c1 | 16 | nt | 9 | -1 | nt | 5 | nt | nt
CCn1c(COc2ccccc2C)nnc1SCC(=O)CC(=O)Nc1ccccc1 | 25 | 2.7* | 1 | -1 | 3.3* | -1 | ? | -54
O=c1c2c3nc4ccccc4nc3n(CC3CCCO3)c2ncn1CCc1ccccc1 (stereo not drawn) | 28 | -0.68 | -2 | 0 | 1.3 | -1 | nt | nt
O=C(CN(Cc1ccccc1Cl)C(=O)Cn1nnc(-c2cccs2)n1)NCC1CCCO1 (stereo not drawn) | 10 | -1.3 | -1 | 0 | 7.7* | 0 | -12 | -15
Nc1nnc(N2CCc3ccccc32)s1 | 10 | 0.34 | 5 | -2 | 3.4* | -24 | ? | -72*
COc1ccc(CN2CCN(C(=O)c3cccs3)CC2)cc1 | -25 | 0.2 | 2 | 0 | -0.0043 | 1 | nt | nt
COC(=O)c1ccccc1NC(=O)c1noc2c1CC(C(C)(C)C)CC2 (stereo not drawn) | -1 | 0.045 | -3 | 0 | 0.15 | -1 | nt | nt
COc1ccc(CCNC(=O)c2ccc(NS(=O)(=O)c3c(C)noc3C)cc2)cc1OC | -14 | -0.00064 | -6 | 1 | -1.8 | 4 | nt | nt
Cc1cc2c(N3CCCCC3C)ncnc2s1 (stereo not drawn) | 34 | -0.93 | 16 | -1 | 3.5* | -4 | -7.6 | -34
CCCCn1c(=NC(=O)c2cccnc2)c(C(=O)OCC)cc2c(=O)n3ccccc3nc21 | nt | -0.36 | nt | nt | 8.8* | nt | -33* | ?
CCOC(=O)N1CCC(NC(=O)c2cc3c(=O)n(C)c4ccccc4c3n2C)CC1 | -30 | 6.6e-05 | -1 | -1 | 2* | 1 | ? | -25
